Screening data (PubChem BioAssay)
Sampled rows, rich in hits. Any-hit rate of the full collection: about 3.5%.
MrgX1 PAM – allosterically activates human MrgX1 receptor signaling; Q96LB2; MrgX1-HEK293, Fluo-4 calcium flux, FDSS; active compounds read high; B-score at 10 µM; 310,000 tested, 0.63% active;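 active means plate-corrected calcium response at least 3 library SD above typical, normal starting fluorescence, not activating the receptor alone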;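 further: compound read alongside a low EC10 to EC30 dose of BAM8-22 agonist; peak minus trough fluorescence over baseline measured at the second addition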
Target sequence (Q96LB2 whole entry, looked up): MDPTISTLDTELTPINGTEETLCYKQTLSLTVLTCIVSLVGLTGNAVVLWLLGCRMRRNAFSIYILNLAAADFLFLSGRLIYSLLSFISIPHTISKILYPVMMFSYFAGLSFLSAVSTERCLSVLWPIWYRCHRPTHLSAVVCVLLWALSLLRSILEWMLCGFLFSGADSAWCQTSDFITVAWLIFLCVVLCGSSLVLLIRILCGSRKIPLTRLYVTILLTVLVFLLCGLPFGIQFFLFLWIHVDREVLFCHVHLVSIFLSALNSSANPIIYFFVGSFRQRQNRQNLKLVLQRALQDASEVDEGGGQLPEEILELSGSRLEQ
MrgX1 agonist – agonists of human MrgX1 receptor. Q96LB2. MrgX1-HEK293 cells, Fluo-4 calcium fluorescence, agonist mode; active compounds read high. B-score at 10 µM. 310,000 tested, 0.44% active. AID 588627;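 active means calcium response B-score plate-corrected fluorescence ratio at least 3 library SD, with starting fluorescence B-score inside 5 SD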
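Test system: HEK293 cells stably expressing human MrgX1 receptor; Input: fifteen thousand cells per well; Dosing: compound delivered in addition one of three; Schedule: overnight seeding, then 1 h dark dye loading; Technique: Fluo-4 NW calcium fluorescence; Measure: B-scored fluorescence response ratio; Controls: positive and negative controls per plate.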
RGS4 inh – human RGS4 inhibition; 310,000 tested, 0.45% active; HEK293 M3R/RGS4 inducible, Fluo-4 calcium flux; active compounds read high; triggered by carbachol at its EC20; B-score at 10 µM; P49798; AID 463165;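 active means B-score, a plate-corrected calcium signal, over three deviations above library mean, with baseline fluorescence within five deviations of library mean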;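 further: RGS4 expression induced by doxycycline in cells with stable M3 receptor; B-score is computed from the integrated fluorescence ratio over baseline after carbachol; higher B-score means a larger calcium signal and so more RGS4 inhibition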
Target sequence (P49798 whole entry, looked up): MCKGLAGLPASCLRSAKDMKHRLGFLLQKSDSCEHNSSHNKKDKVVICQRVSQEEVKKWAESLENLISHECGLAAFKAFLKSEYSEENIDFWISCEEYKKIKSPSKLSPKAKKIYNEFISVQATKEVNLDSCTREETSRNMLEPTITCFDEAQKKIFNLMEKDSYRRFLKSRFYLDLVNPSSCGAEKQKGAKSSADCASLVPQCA
RGS4 act – potentiators or activators of RGS4; B-score at 10 µM; HEK293 M3R/inducible RGS4, carbachol calcium flux Fluo4; active compounds read low; 310,000 tested, 0.92% active; AID 463111;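 active means B-score of the integrated calcium signal more than 4 SD below the library mean, with starting fluorescence not abnormally high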;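 further: negative B-score means reduced calcium response which marks RGS4 activation or potentiation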
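Also added: carbachol at ECmax as muscarinic agonist stimulus; Assay system: HEK293 cells with stable M3R and inducible RGS4; Timing: overnight RGS4 induction, 30 min dye load 37 °C, 20 min compound RT; Measured by: Fluo4-AM (2 µM) calcium-flux fluorescence, kinetic read.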
MrgX1 antag – blocks BAM8-22 activation of human MrgX1 receptor; Q96LB2; MRGX1-HEK293 calcium flux, Fluo-4, BAM8-22 antagonism; active compounds read low; B-score at 10 µM; 310,000 tested, 1.3% active; AID 588676;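 active means calcium-response B-score plate-corrected more than 3 library SD below zero, starting fluorescence within 5 deviations, no agonist response on first addition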;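 further: peak minus trough fluorescence over baseline after final BAM8-22 challenge near maximal dose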
Large screens that a line does not name were inactive.

CCOC(=O)c1cnc(N2CCN(c3ccccc3)CC2)[nH]c1=O	none (no result: MrgX1 PAM, MrgX1 agonist, MrgX1 antag)
Cc1c(C(=O)N2CCN(Cc3ccc4c(c3)OCO4)CC2)sc2ncnc(N3CCN(c4ccccc4F)CC3)c12	MrgX1 antag -5.4
O=[N+]([O-])c1ccc(Oc2ccc(S(=O)(=O)N3CCOCC3)cn2)cc1	MrgX1 antag -7.96
O=C(Nc1ccc(-c2nc3ccccc3[nH]2)cc1)c1cccc(N2C(=O)CCC2=O)c1	none
C=CCNC(=S)Nc1ccc(Cl)c(S(=O)(=O)N2CCOCC2)c1	none
COc1cc(/C=C2/C(=N)N3C(=NC2=O)SN=C3S(C)(=O)=O)ccc1OS(=O)(=O)c1ccc(C)cc1	MrgX1 PAM 10.4
CCOC(=O)c1c(C)[nH]c(C(=O)OCc2ccccc2)c1C	none
c1ccc(N2CC[N+]3(CCCC3)CC2)nc1	none
O=[N+]([O-])c1ccc(S(=O)(=O)Nc2ccc(-c3ccc(N4CCCC4)nn3)cc2)cc1	MrgX1 PAM 6.7
CC(O)CNc1nc2ccccc2n1CC(=O)NCC(F)(F)F (stereo not given)	none
C=CCn1c2ccccc2c2nnc(SCCN3CCCCC3)nc21	RGS4 act -7.3
Cc1cc(C)c(S(=O)(=O)NCc2cccnc2)cc1C	none
CCN(Cc1ccccc1)S(=O)(=O)c1ccc(C(=O)N(CCCN(C)C)c2nc3c(C)c(C)ccc3s2)cc1	MrgX1 antag -6.68
Cc1cc(NC(=O)c2cc(-c3cccc(OCC(C)C)c3)nc3ccccc23)no1	none
Cc1csc(NC(=O)C2=NN(c3ccccc3)C(=O)CC2)n1	none
CC(C)c1ccc(C(=O)N/N=C/c2cccc(Cl)c2Cl)cc1	MrgX1 PAM 6.5
CC(C)CN1CCC(CNC(=O)CCc2nnc(Cc3c[nH]c4ccccc34)o2)CC1	none
COc1ccc(CNC(=O)CCn2nc(C)c3c(C)n(-c4ccccc4)nc3c2=O)c(OC)c1	none
CCN(CC(=O)Nc1ccc2c(c1)OCCO2)C(=O)CC(NC(C)=O)c1ccccc1 (stereo not given)	MrgX1 antag -7.4
CCC(NC(C)C)C(O)c1ccc(O)c2[nH]c(=O)ccc12 (stereo not given)	MrgX1 agonist 28
O=[N+]([O-])c1ccc(N2CCN(C(=S)Nc3ccccc3)CC2)cc1	MrgX1 PAM 7.46
Cc1cc(O)c2c(-c3ccccc3)cc(=O)oc2c1	MrgX1 agonist 44 (no result: RGS4 inh, RGS4 act)
COc1ccc(/C=C/C(=O)Nc2nc(C)c(C(=O)N(C)C)s2)cc1OC	none
COc1ccc(CCNc2nc(-c3cccnc3)nc3ccccc23)cc1OC	none
O=[N+]([O-])c1ccc(Nc2nc(N/N=C\c3ccc4c(c3)OCO4)nc(N3CCCCC3)n2)cc1	MrgX1 antag -4.55
O=C(N/N=C/c1cn(-c2ccccc2)nc1-c1cccs1)c1ccc(Cl)cc1	RGS4 act -6.95
COc1ccc(NC(=O)CN(Cc2ccccc2)S(C)(=O)=O)c(OC)c1	none
COc1cc(NC(=O)C2CC(=O)N(CCc3ccc(F)cc3)C2)cc(OC)c1OC (stereo not given)	none
CCC[C@H]1COCCS(=O)(=O)N1Cc1ccccc1F	none
COc1cc(C(O)CO)ccc1O (stereo not given)	none (no result: RGS4 inh, RGS4 act)
COc1ccc2cc(-c3[nH]ncc3CN3CCCC3c3nonc3C)ccc2c1 (stereo not given)	none
Cc1ccc(NC(=O)C2CCCN2S(=O)(=O)c2ccc3c(c2)n(C)c(=O)c(=O)n3C)cc1C (stereo not given)	RGS4 act -6.99
CCn1c(=NC(=O)c2ccc(S(=O)(=O)N(C)C)cc2)sc2cccc(OC)c21	RGS4 act -7.2
Cc1ccc(-c2nc(C(=O)NCC3CCCO3)cc3c2[nH]c2ccccc23)cc1 (stereo not given)	RGS4 act -7.04
CCOc1ccc(NC2OCC(O)C(O)C2O)c([N+](=O)[O-])c1 (stereo not given)	MrgX1 antag -5.15
CCOc1ccc2nc(NCCNC(=O)C(C)C)c(C)cc2c1	RGS4 act -7.4
CCOC(=O)/C(C#N)=C/c1c(N2CCN(c3ccccc3)CC2)nc2c(C)cccn2c1=O	RGS4 act -7.8
COc1ccc(NC(=O)COC(=O)CCNS(=O)(=O)c2ccc(Cl)cc2)cc1	none
CCOC(=O)c1c(NC(=S)Nc2ccccc2)sc2c1CCN(CCc1ccccc1)C2	MrgX1 antag -5 (no result: RGS4 inh, RGS4 act)
Cc1oc(C(C)(C)C)c(CN2CCOCC2)c1C(=O)O	none
Cc1nc(NCCCn2ccnc2)c2ccccc2n1	none
COc1cc(OCc2ccccc2)c(C(=O)/C=C/c2ccc3c(c2)OCO3)c(OC)c1OC	none
COc1ccc(CN(C(=O)c2cc3ccccc3oc2=O)C2CCCC2)cc1	MrgX1 antag -5
O=C(N/N=C/c1ccc2c(c1)OCO2)C1CC1	MrgX1 antag -5.4
CN1/C(=C\C=C2/SC(=S)NC2=O)C(C)(C)c2ccccc21	MrgX1 agonist 28
CC(C(=O)Nc1sc2c(c1C(=O)NCC1CCCO1)CCC2)N1C(=O)c2ccccc2C1=O (stereo not given)	none
Cc1nc(SCC(=O)N2CCC(Cc3ccccc3)CC2)[nH]c(=O)c1C	none
COc1ccccc1NCC(O)Cn1c2ccccc2c2ccccc21 (stereo not given)	none
CCOC(=O)c1ccc(NC(=O)COc2ccc(CNC3CCCCC3)cc2OC)cc1	RGS4 act -7.5
CCN1CCc2c(sc(NC(=O)c3ccc(S(=O)(=O)N(C)c4ccccc4)cc3)c2C(=O)NC)C1	MrgX1 agonist 59, RGS4 act -7.5
CN(C)CCOc1ccc2ccccc2c1	none
Cc1cc(C(=O)NNS(=O)(=O)c2ccc(C(C)(C)C)cc2)nn1C(C)(C)C	MrgX1 PAM 9.82
COc1ccc(/C=C2\SC(=O)N(CCNC(=O)Cc3coc4cc(C)ccc34)C2=O)cc1OC	RGS4 act -8.5
O=C(Nc1ccccc1N(C(=O)c1ccco1)S(=O)(=O)c1cccs1)c1ccco1	MrgX1 PAM 12
CN(C)CCCN(C(=O)CCS(=O)(=O)c1ccccc1)c1nc2cc3c(cc2s1)OCO3	RGS4 act -8.25
COCCn1c(Cc2ccccc2)nnc1SCC(=O)N1CCCCC1C (stereo not given)	MrgX1 antag -8.2
O=C(Nc1ccccc1)c1cc2ccccc2c(=O)s1	MrgX1 antag -7.8
COc1cc(CNCCO)cc(Br)c1OCc1cccs1	none
CCOC(=O)c1cnc2ccc(C(=O)OC)cc2c1NCCc1ccc(OC)c(OC)c1	MrgX1 antag -6.4
CC(C(=O)c1ccccc1)[n+]1cccc(C(N)=O)c1 (stereo not given)	none
CCCn1cnnc1CNC(=O)C1CCC(=O)N(CCc2cccc(F)c2)C1 (stereo not given)	none
CCCN(Cc1ccc(N(CC)CC)cc1)CC1CC1	RGS4 act -7.1
CCN1/C(=C/c2sc(-c3ccccc3C)c[n+]2C)Sc2ccccc21	RGS4 act -7.42 (no result: MrgX1 PAM, MrgX1 agonist, MrgX1 antag)
CCOc1ccc(C2C(C#N)=C(N)N3C(=C2C#N)Sc2ccccc23)cc1 (stereo not given)	MrgX1 antag -4.8
O=C(N[C@@H](Cc1ccccc1)C(=O)OCC(=O)N1CCOCC1)c1cccs1	none
CCN(CC)CCOC(=O)c1ccccc1Br	none
